Reference: publication PMC4263960 (Pediatric blood & cancer, 2013)
Where two headings read alike, the source gives them in different places.

Experiments:
CHLA-10 cell line = assay: DIMSCAN in vitro cytotoxicity testing, CHLA-10; format: cell-based
Summary of the method: (§1)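 Test compound incubated with cells of a 24-line pediatric cancer panel for 96 h at 0.1 nM to 1 μM, then assessed by DIMSCAN. Relative IC50 (rIC50) derived per line. Panel comparison value is the panel rIC50 divided by the rIC50 of each cell line.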

[1] = system: PPTP in vitro cell line panel; assay: DIMSCAN in vitro cytotoxicity testing, panel summary; format: cell-based
Rh30 cell line = assay: DIMSCAN in vitro cytotoxicity testing, Rh30; format: cell-based
Summary of the method: as §1

[2] = system: Rh30R ALV rhabdomyosarcoma xenograft; assay: PPTP in vivo xenograft testing, Rh30R; parameters: species or system mice
CHLA-9 cell line = assay: DIMSCAN in vitro cytotoxicity testing, CHLA-9; format: cell-based
Summary of the method: as §1

[3] = system: BT-50 medulloblastoma xenograft; assay: PPTP in vivo xenograft testing, BT-50; parameters: species or system mice
Ramos-RA1 cell line = assay: DIMSCAN in vitro cytotoxicity testing, Ramos-RA1; format: cell-based
Summary of the method: as §1

[4] = system: ALL-31 tertiary T-cell ALL xenograft; assay: PPTP in vivo xenograft testing, ALL-31; parameters: species or system mice
[5] = system: OS-2 osteosarcoma xenograft; assay: PPTP in vivo xenograft testing, OS-2; parameters: species or system mice
[6] = system: Rh10 ALV rhabdomyosarcoma xenograft; assay: PPTP in vivo xenograft testing, Rh10; parameters: species or system mice
[7] = system: BT-39 glioblastoma xenograft; assay: PPTP in vivo xenograft testing, BT-39; parameters: species or system mice; details: 1 mg/kg IP
[8] = 1 mg/kg IP Q4Dx3 repeated at Day 21

C=C1C[C@@H]2CC[C@@]34C[C@H]5O[C@H]6[C@@H](O3)[C@H]3O[C@H](CC[C@@H]3O[C@H]6[C@H]5O4)CC(=O)C[C@@H]3[C@@H](OC)[C@@H](C[C@H](O)CN)O[C@H]3C[C@H]3O[C@@H](CC[C@@H]1O2)C[C@@H](C)C3=C [Eribulin]
IC50 (CHLA-10 cell line; 96 h, read-out: rIC50): 0.11 nM
Panel rIC50/Line rIC50 (CHLA-10 cell line; CHLA-10): 2.58
Relative in/out% (CHLA-10 cell line; CHLA-10): −28%
Ymin % (observed) (CHLA-10 cell line; CHLA-10): 4.54%
Panel rIC50/Line rIC50, maximum ([1]; maximum of PPTP cell lines): >2.74
Relative in/out%, maximum ([1]; maximum of PPTP cell lines): −18%
Ymin % (observed), maximum ([1]; maximum of PPTP cell lines): 20.92%
Panel rIC50/Line rIC50, median ([1]; median of PPTP cell lines): 1.20
Relative in/out%, median ([1]; median of PPTP cell lines): −89%
Ymin % (observed), median ([1]; median of PPTP cell lines): 1.79%
Panel rIC50/Line rIC50, minimum ([1]; minimum of PPTP cell lines): 0.02
Relative in/out%, minimum ([1]; minimum of PPTP cell lines): −100%
Ymin % (observed), minimum ([1]; minimum of PPTP cell lines): 0.00%
IC50 ([1]; read-out: rIC50, maximum, maximum of PPTP cell lines): 14.8 nM
IC50 ([1]; read-out: rIC50, median, median of PPTP cell lines): 0.27 nM
IC50 ([1]; read-out: rIC50, minimum, minimum of PPTP cell lines): < 0.1 nM
IC50 ([1]; read-out: rIC50, most sensitive cell lines, lymphoid origin (three ALL, one ALCL, one NHL)): < 0.1 nM
IC50 ([1]; read-out: rIC50, other (non-neuroblastoma) PPTP cell lines): 0.14 nM
IC50 ([1]; read-out: relative IC50 (rIC50), range, range over the PPTP cell lines): 0.1 to 14.8 nM
Panel rIC50/Line rIC50 (Rh30 cell line; Rh30): 2.47
Relative in/out% (Rh30 cell line; Rh30): −23%
Ymin % (observed) (Rh30 cell line; Rh30): 12.75%
IC50 (Rh30 cell line; Rh30, 96 h, read-out: rIC50): 0.11 nM
EFS activity ([2]; 1 mg/kg IP): High (High activity requires: (a) an EFS T/C >2; (b) a significant difference in EFS distributions, and (c) a net reduction in median tumor volume for animals in the treated group at the end of treatment as compared to at treatment initiation)
Response activity ([2]; 1 mg/kg IP): High (A high level of activity is indicated by a score of 6 or more)
T/C volume activity ([2]; 1 mg/kg IP): High (High activity = T/C ≤0.15)
EFS T/C [2, 8]: >4.3
Median final RTV (CD45%) [2, 8]: 0.0
Tumor volume T/C ([2]; 1 mg/kg IP, Day 21 or earlier): 0.11
IC50 (CHLA-9 cell line; 96 h, read-out: rIC50): 0.16 nM
Panel rIC50/Line rIC50 (CHLA-9 cell line; CHLA-9): 1.68
Relative in/out% (CHLA-9 cell line; CHLA-9): −49%
Ymin % (observed) (CHLA-9 cell line; CHLA-9): 1.82%
Response activity ([3]; 1 mg/kg IP): Low (low activity by a score of <2)
T/C volume activity ([3]; 1 mg/kg IP): Low (Low activity = T/C >0.45)
EFS T/C [3, 8]: >1.1
Median final RTV (CD45%) [3, 8]: >4
Tumor volume T/C ([3]; 1 mg/kg IP, Day 21 or earlier): 0.78
IC50 (Ramos-RA1 cell line; 96 h, read-out: rIC50): < 0.1 nM
Panel rIC50/Line rIC50 (Ramos-RA1 cell line; Ramos-RA1): >2.74
Relative in/out% (Ramos-RA1 cell line; Ramos-RA1): −100%
Ymin % (observed) (Ramos-RA1 cell line; Ramos-RA1): 0.00%
EFS activity ([4]; 1.5 mg/kg IP): Int (Intermediate activity = criteria (a) and (b) above, but not having a net reduction in median tumor volume for treated animals at the end of the study)
Response activity ([4]; 1.5 mg/kg IP): High (A high level of activity is indicated by a score of 6 or more)
EFS T/C ([4]; 1.5 mg/kg IP Q4Dx3 repeated at Day 21): >3.7
Median final RTV (CD45%) ([4]; CD45%, 1.5 mg/kg IP): 12.9%
EFS activity ([5]; 1 mg/kg IP): High (High activity requires: (a) an EFS T/C >2; (b) a significant difference in EFS distributions, and (c) a net reduction in median tumor volume for animals in the treated group at the end of treatment as compared to at treatment initiation)
Response activity ([5]; 1 mg/kg IP): Int (intermediate activity by a score of ≥2 but <6)
T/C volume activity ([5]; 1 mg/kg IP): Int (Intermediate activity = T/C ≤0.45 but >0.15)
EFS T/C [5, 8]: >2.5
Median final RTV (CD45%) [5, 8]: 0.8
Tumor volume T/C ([5]; 1 mg/kg IP, Day 21 or earlier): 0.21
EFS activity ([6]; 1 mg/kg IP): High (High activity requires: (a) an EFS T/C >2; (b) a significant difference in EFS distributions, and (c) a net reduction in median tumor volume for animals in the treated group at the end of treatment as compared to at treatment initiation)
Response activity ([6]; 1 mg/kg IP): High (A high level of activity is indicated by a score of 6 or more)
T/C volume activity ([6]; 1 mg/kg IP): High (High activity = T/C ≤0.15)
EFS T/C [6, 8]: >3.8
Median final RTV (CD45%) [6, 8]: 0.0
Tumor volume T/C ([6]; 1 mg/kg IP, Day 21 or earlier): 0.08
EFS activity [7]: High (High activity requires: (a) an EFS T/C >2; (b) a significant difference in EFS distributions, and (c) a net reduction in median tumor volume for animals in the treated group at the end of treatment as compared to at treatment initiation)
Response activity [7]: Int (intermediate activity by a score of ≥2 but <6)
